# Measurements reported in ChEMBL document CHEMBL3352721, “Identification, optimization, and pharmacology of acylurea GHS-R1a inverse agonists” (J Med Chem, 2014).
# Active and inactive are the calls of the source. The calls are words filed in the database; no cut-off is given here.
# Legend:
# [1] = Ratio of drug level in homogenized brain to plasma in CD1 mouse at 2 mg/kg, po measured after 6 hrs by LC-MS/MS method; assay type: ADME, organism-based; parameters: dose 2 mg/kg, route oral; conditions: read-out: BPR
# Outline: (§1)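 CD-1 mice dosed PO in 1% Pluronic F127. Drug was measured in homogenized brain and in plasma 6 h after dosing and expressed as a brain:plasma ratio. The free ratio used free fraction measured in mouse plasma and rat brain (brain slice or brain homogenate).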
# [2] = Ratio of free drug level in homogenized brain to plasma in CD1 mouse measured 6 hrs after oral dosing by LC-MS/MS method; assay type: ADME; outline: as §1
# [3] = Cmax in CD1 mouse at 2 mg/kg, po by LC-MS/MS method; assay type: ADME, organism-based; parameters: dose 2 mg/kg, route oral; conditions: in vivo
# Outline: (§2)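 Oral gavage in male HW rats, beagle dogs or CD-1 mice, vehicle Pluronic F127 in water. EDTA plasma was collected over 24 h and quantified by LC/MS/MS after acetonitrile precipitation. Cmax and bioavailability were obtained by non-compartmental analysis against IV data.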
# [4] = Lipophilicity, logD of the compound; assay type: physicochemical; conditions: octanol/water
# MDR1 [5] = assay: Efflux ratio in MDCK cells expressing MDR1 at 10 uM; assay type: ADME, cell-based, Canis lupus familiaris; conditions: dog
# Outline: (§3)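 MDCK-MDR1 monolayers incubated with compound at 10 µM; permeability measured in both A→B and B→A directions, giving Papp A-B (x10^6 cm/s) and the efflux ratio.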
# [6] = biological target: Growth hormone secretagogue receptor type 1 (Homo sapiens, UniProt Q92847); assay: Displacement of [125I]human ghrelin from human GHS-R1a expressed in HEK cell membranes after 60 mins by gamma counting method; parameters: species or system HEK293
# Sequence of Growth hormone secretagogue receptor type 1 (Q92847 whole entry): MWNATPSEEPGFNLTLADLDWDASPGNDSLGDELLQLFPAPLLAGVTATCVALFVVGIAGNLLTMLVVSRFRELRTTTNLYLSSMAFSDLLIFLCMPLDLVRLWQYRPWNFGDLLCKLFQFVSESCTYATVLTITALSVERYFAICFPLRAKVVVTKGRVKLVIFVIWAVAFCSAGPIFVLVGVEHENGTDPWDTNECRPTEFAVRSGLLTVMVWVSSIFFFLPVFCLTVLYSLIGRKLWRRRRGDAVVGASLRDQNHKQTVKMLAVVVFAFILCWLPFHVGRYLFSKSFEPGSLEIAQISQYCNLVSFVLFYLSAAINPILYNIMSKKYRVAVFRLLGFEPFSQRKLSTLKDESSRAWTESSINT
# MDR1 [7] = assay: Apparent permeability in MDCK cells expressing MDR1 at 10 uM assessed as apical to basolateral side transport; assay type: ADME, cell-based, Canis lupus familiaris; conditions: dog; outline: as §3
# [8] = Unbound fraction in Han-Wistar rat plasma; assay type: ADME, cell-free
# [9] = Cmax in CD1 mouse at 5 mg/kg, po; assay type: ADME, organism-based; parameters: dose 5 mg/kg, route oral; conditions: in vivo; outline: as §2
# [10] = Oral bioavailability in Han-Wistar rat at 2 mg/kg; assay type: ADME, organism-based; conditions: Han-Wistar, in vivo; outline: as §2
# [11] = Ratio of plasma concentration in C57Bl6j mouse free feeding model at 30 mg/kg, po after 1 hr to IC50 for mouse GHS-R1a expressed in HEK cell membranes; assay type: ADME, organism-based, HEK293; parameters: dose 30 mg/kg, route oral; conditions: in vivo
# Outline: (§4)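 Male mice were kept on a reversed light cycle and given a 1% Pluronic F127 suspension orally (10 mL/kg) about 1 h before dark. Plasma exposure was corrected for mouse plasma protein binding and divided by mouse GHS-R1a binding IC50. Binding was 20 pM [125I]ghrelin displacement on HEK membranes, 60 min rt, pH 7.4, read by gamma counting.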
# [12] = Aqueous solubility at pH 7.4 under thermodynamic conditions; assay type: physicochemical; conditions: buffer, read-out: Therm_solubility
# Outline: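 Thermodynamic solubility measured from solid samples in aqueous medium at pH 7.4.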
# [13] = Cmax in Han-Wistar rat at 2 mg/kg, po; assay type: ADME, organism-based; parameters: dose 2 mg/kg, route oral; conditions: in vivo; outline: as §2
# [14] = Cmax in beagle dog at 1 mg/kg, po; assay type: ADME, organism-based, Canis lupus familiaris; parameters: dose 1 mg/kg, route oral; conditions: in vivo; outline: as §2
# [15] = Unbound fraction in beagle dog plasma; assay type: ADME, cell-free, Canis lupus familiaris
# [16] = Volume of distribution at steady state in CD1 mouse at 2 mg/kg, iv; assay type: ADME, organism-based; parameters: dose 2 mg/kg, route intravenous; conditions: in vivo, read-out: Vdss
# Outline: (§5)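 Male HW rats, beagle dogs or CD-1 mice received an IV bolus in 5% DMSO/95% hydroxypropyl-β-cyclodextrin (30% w/v). EDTA plasma was sampled over 24 h and assayed by LC/MS/MS after acetonitrile protein precipitation. CL and Vss were obtained by non-compartmental analysis.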
# [17] = Clearance in Han-Wistar rat at 2 mg/kg, iv; assay type: ADME, organism-based; parameters: dose 2 mg/kg, route intravenous; conditions: in vivo; outline: as §5
# [18] = Oral bioavailability in CD1 mouse at 5 mg/kg; assay type: ADME, organism-based; conditions: in vivo; outline: as §2
# [19] = Clearance in beagle dog at 1 mg/kg, iv; assay type: ADME, organism-based, Canis lupus familiaris; parameters: dose 1 mg/kg, route intravenous; conditions: in vivo; outline: as §5
# [20] = Displacement of [125I]human ghrelin from mouse GHS-R1a expressed in HEK cell membranes after 60 mins by gamma counting method; conditions: hek293
# Outline: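 HEK cell membranes stably overexpressing mouse or rat GHS-R1a (4 µg/well) incubated 60 min at rt with 20 pM [125I]human ghrelin and competing compound. Buffer: 50 mM Tris-HCl, 5 mM MgCl2, 0.01% BSA, pH 7.4, plus 10 µM methyl arachidonyl fluorophosphonate. Stopped by filtration over PEI-soaked GF/C filters with ice-cold washes, then gamma counting. IC50 is the mean of ≥2 independent determinations.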
# [21] = Ratio of plasma concentration in C57Bl6j mouse free feeding model at 30 mg/kg, po after 6 hrs to IC50 for mouse GHS-R1a expressed in HEK cell membranes; assay type: ADME, organism-based, HEK293; parameters: dose 30 mg/kg, route oral; conditions: in vivo; outline: as §4
# [22] = Oral bioavailability in beagle dog at 1 mg/kg; assay type: ADME, organism-based, Canis lupus familiaris; conditions: in vivo; outline: as §2
# [23] = Volume of distribution at steady state in beagle dog at 1 mg/kg, iv; assay type: ADME, organism-based, Canis lupus familiaris; parameters: dose 1 mg/kg, route intravenous; conditions: in vivo, read-out: Vdss; outline: as §5
# [24] = biological target: Growth hormone secretagogue receptor type 1 (Rattus norvegicus) (UniProt O08725); assay: Displacement of [125I]human ghrelin from rat GHS-R1a expressed in HEK cell membranes after 60 mins by gamma counting method; conditions: hek293
# Sequence of Growth hormone secretagogue receptor type 1 (Rattus norvegicus) (O08725 whole entry, looked up): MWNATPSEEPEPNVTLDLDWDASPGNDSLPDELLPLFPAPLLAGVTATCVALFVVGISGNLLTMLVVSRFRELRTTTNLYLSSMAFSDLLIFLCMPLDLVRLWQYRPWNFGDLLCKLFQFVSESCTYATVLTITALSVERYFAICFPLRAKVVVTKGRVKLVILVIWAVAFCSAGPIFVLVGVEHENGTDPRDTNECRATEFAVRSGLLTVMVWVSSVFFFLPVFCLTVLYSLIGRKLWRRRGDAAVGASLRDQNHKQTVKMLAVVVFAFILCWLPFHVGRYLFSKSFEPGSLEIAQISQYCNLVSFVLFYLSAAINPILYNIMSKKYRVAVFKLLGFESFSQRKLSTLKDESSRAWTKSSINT
# [25] = Ratio of plasma concentration in C57Bl6j mouse free feeding model at 30 mg/kg, po after 2 hrs to IC50 for mouse GHS-R1a expressed in HEK cell membranes; assay type: ADME, organism-based, HEK293; parameters: dose 30 mg/kg, route oral; conditions: in vivo; outline: as §4
# Mus musculus [26] = assay: Increase in food intake in po dosed C57Bl6j mouse free feeding model measured over 24 hrs period; assay type: functional
# Outline: (§6)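 Male mice (C57Bl6j, GHSr1-/- or wild-type littermates) were acclimatized 3 weeks to reversed light-dark, then individually housed 7 days and grouped (n=10-12) by baseline intake and body weight. Suspensions in 1% Pluronic F127 or vehicle were gavaged at 10 mL/kg about 1 h before dark onset. Pre-weighed food was reweighed at 2, 4, 6 and 24 h.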
# Mus musculus [27] = assay: Increase in food intake in po dosed C57Bl6j mouse free feeding model measured in 2 hrs intervals; assay type: functional, organism-based; outline: as §6
# [28] = Unbound fraction in CD1 mouse plasma; assay type: ADME, cell-free
# [29] = Clearance in CD1 mouse at 2 mg/kg, iv; assay type: ADME, organism-based; parameters: dose 2 mg/kg, route intravenous; conditions: in vivo; outline: as §5
# [30] = Volume of distribution at steady state in Han-Wistar rat at 2 mg/kg, iv; assay type: ADME, organism-based; parameters: dose 2 mg/kg, route intravenous; conditions: in vivo, read-out: Vdss; outline: as §5
# [31] = Ratio of drug level in homogenized brain to plasma in CD1 mouse at 2.7 mg/kg, po measured after 6 hrs by LC-MS/MS method; assay type: ADME, organism-based; parameters: dose 2.7 mg/kg, route oral; conditions: read-out: BPR
# Outline: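 Brain homogenate and plasma drug levels were taken 6 h after oral dosing, and their ratio was reported. Plasma was assayed by LC/MS/MS after acetonitrile protein precipitation.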
# [32] = Cmax in Han-Wistar rat at 2 mg/kg, po by LC-MS/MS method; assay type: ADME, organism-based; parameters: dose 2 mg/kg, route oral; conditions: in vivo; outline: as §2
# [33] = Ratio of free drug level in homogenized brain to plasma in Han-Wistar rat measured 1 hr after iv bolus then iv infusion by LC-MS/MS method; assay type: ADME, organism-based; conditions: read-out: BPR
# Outline: (§7)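 Brain:plasma ratio in homogenized brain 1 h after IV bolus followed by IV infusion. The free ratio used free fractions measured in plasma and brain (brain slice method or brain homogenate).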
# [34] = Ratio of drug level in homogenized brain to plasma in Han-Wistar rat measured 1 hr after iv bolus then iv infusion by LC-MS/MS method; assay type: ADME, organism-based; conditions: read-out: BPR; outline: as §7
smiles,measurement,setting,value
Cc1ccnn1-c1ccc(Cl)c(C(=O)NC(=O)Nc2nc3ccc(S(=O)(=O)C4CCN(C)CC4)cc3s2)c1,Kp at 6 h,[1],0.9
same,Kp uu at 6 h,[2],0.61
same,Cmax,[3],640 nM
same,logD,[4],2.6
same,efflux ratio at 10 µM,MDR1 [5],15
same,IC50,[6],33 nM
same,Papp A→B at 10 µM,MDR1 [7],1.1 ×10⁻⁶ cm/s
CN1CCN(CCCS(=O)(=O)c2ccc3nc(NC(=O)NC(=O)c4ccccc4Cl)sc3c2)CC1,fraction unbound,[8],0.08
same,Cmax,[9],710 nM
same,bioavailability,[10],125%
same,Ratio,[11],310
same,solubility thermodynamic,[12],280 µM
same,Cmax,[13],340 nM
same,Cmax,[14],200 nM
same,fraction unbound,[15],0.096
same,Vd,[16],4.5 L/kg
same,clearance,[17],24 mL/min/kg
same,bioavailability,[18],40%
same,logD,[4],1.8
same,clearance,[19],8.1 mL/min/kg
same,IC50,[20],4.9 nM
same,Ratio,[21],20
same,bioavailability,[22],51%
same,Vd,[23],4 L/kg
same,IC50,[24],3.6 nM
same,Ratio,[25],220
same,efflux ratio at 10 µM,MDR1 [5],4.2
same,IC50,[6],1.3 nM
same,Activity,Mus musculus [26],19%
same,Papp A→B at 10 µM,MDR1 [7],7.1 ×10⁻⁶ cm/s
same,Activity,Mus musculus [27],Active
same,fraction unbound,[28],0.13
same,clearance,[29],35 mL/min/kg
same,Vd,[30],4.9 L/kg
CN1CCC(S(=O)(=O)c2ccc3nc(NC(=O)NC(=O)c4cc5c(cc4Cl)CCN5C)sc3c2)CC1,Kp at 6 h,[31],0.15
same,Kp uu at 6 h,[2],0.072
same,Cmax,[3],3000 nM
same,logD,[4],2.8
same,efflux ratio at 10 µM,MDR1 [5],1.2
same,IC50,[6],7.2 nM
same,Papp A→B at 10 µM,MDR1 [7],5.1 ×10⁻⁶ cm/s
CCc1ccc(Cl)c(C(=O)NC(=O)Nc2nc3ccc(S(=O)(=O)CCCN4CCN(C)CC4)cc3s2)c1,Cmax,[32],1500 nM
same,logD,[4],2.9
same,Kp uu at 1 h,[33],0.04
same,efflux ratio at 10 µM,MDR1 [5],13
same,IC50,[6],0.078 nM
same,Papp A→B at 10 µM,MDR1 [7],1.7 ×10⁻⁶ cm/s
same,Kp at 1 h,[34],0.036
